Experiment [1] has as its target T1, Nitric oxide synthase 3 (Bos taurus, UniProt P29473).
T1 sequence (P29473 whole entry): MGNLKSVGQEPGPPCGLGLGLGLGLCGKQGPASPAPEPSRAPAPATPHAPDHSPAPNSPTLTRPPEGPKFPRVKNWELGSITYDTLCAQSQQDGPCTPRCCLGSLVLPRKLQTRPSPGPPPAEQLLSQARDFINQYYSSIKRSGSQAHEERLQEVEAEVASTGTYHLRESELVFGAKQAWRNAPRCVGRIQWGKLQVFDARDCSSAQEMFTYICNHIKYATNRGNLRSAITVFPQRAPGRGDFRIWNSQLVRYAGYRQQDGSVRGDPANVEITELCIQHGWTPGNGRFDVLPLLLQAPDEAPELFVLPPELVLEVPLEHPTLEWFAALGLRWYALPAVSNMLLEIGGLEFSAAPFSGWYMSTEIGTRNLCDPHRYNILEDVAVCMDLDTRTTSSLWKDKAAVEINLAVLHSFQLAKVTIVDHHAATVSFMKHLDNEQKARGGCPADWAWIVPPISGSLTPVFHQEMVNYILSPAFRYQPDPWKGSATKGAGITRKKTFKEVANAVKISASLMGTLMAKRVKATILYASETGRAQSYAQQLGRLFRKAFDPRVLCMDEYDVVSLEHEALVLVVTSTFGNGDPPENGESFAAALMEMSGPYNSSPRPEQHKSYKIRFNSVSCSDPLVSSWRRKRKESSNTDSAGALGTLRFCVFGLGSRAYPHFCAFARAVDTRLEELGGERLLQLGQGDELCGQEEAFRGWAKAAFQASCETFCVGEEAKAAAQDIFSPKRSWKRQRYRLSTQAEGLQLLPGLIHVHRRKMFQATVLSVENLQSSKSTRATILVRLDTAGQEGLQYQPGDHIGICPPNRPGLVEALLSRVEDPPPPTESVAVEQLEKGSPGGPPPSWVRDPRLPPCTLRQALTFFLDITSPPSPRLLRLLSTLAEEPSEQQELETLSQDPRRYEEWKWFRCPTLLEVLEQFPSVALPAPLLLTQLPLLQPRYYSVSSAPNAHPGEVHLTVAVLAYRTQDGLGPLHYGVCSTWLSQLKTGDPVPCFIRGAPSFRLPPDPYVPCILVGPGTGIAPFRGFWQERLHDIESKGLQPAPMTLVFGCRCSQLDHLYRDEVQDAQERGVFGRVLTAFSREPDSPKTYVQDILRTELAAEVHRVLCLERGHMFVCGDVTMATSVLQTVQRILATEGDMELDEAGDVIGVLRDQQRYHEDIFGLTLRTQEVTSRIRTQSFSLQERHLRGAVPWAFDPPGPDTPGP
Nature of the experiment: Inhibitory activity against endothelial nitric oxide synthase (eNOS).

For experiment [2], the target named is T2, Nitric oxide synthase 1 (Rattus norvegicus, UniProt P29476). Nature of the experiment: Inhibitory activity against neuronal nitric oxide synthase (nNOS); Range is 50-100 uM.
T2 sequence (P29476 whole entry): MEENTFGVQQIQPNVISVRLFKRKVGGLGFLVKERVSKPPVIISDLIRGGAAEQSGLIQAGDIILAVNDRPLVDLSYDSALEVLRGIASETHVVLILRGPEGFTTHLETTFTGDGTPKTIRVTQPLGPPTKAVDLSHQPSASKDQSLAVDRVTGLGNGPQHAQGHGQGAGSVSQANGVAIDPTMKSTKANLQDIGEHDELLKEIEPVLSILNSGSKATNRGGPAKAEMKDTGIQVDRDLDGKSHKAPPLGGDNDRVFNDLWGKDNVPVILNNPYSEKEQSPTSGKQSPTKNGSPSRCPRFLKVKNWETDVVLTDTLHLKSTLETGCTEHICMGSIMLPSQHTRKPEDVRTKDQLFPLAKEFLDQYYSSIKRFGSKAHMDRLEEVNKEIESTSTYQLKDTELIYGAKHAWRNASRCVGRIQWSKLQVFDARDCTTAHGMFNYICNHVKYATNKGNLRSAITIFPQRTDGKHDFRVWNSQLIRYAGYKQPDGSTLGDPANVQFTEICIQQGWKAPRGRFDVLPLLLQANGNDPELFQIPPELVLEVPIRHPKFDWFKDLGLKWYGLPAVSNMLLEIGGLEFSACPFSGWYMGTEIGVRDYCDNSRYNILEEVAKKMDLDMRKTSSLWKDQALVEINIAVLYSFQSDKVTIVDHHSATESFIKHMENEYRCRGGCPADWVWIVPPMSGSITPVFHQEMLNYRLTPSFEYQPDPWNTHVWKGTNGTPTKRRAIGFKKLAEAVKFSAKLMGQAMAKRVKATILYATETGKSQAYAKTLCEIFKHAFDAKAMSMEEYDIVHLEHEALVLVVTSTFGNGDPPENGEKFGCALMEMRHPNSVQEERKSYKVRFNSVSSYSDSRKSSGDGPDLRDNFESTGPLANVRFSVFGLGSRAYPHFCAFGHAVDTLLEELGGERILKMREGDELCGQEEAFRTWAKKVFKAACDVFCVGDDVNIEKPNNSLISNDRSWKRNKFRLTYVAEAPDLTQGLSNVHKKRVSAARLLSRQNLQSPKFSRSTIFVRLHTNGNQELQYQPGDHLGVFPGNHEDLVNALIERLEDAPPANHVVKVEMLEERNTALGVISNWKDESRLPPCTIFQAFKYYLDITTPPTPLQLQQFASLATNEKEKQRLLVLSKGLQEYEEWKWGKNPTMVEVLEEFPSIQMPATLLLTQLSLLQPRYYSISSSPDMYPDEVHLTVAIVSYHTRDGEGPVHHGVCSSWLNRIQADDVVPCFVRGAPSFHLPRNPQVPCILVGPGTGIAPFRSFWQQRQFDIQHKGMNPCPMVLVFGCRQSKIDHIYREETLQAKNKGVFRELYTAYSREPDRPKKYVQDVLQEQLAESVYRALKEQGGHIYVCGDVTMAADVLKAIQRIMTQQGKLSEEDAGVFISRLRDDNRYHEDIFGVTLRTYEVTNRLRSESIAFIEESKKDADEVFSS
Experiment [3] addresses T3, Nitric oxide synthase, inducible (Mus musculus) (UniProt P29477).
T3 sequence (whole entry): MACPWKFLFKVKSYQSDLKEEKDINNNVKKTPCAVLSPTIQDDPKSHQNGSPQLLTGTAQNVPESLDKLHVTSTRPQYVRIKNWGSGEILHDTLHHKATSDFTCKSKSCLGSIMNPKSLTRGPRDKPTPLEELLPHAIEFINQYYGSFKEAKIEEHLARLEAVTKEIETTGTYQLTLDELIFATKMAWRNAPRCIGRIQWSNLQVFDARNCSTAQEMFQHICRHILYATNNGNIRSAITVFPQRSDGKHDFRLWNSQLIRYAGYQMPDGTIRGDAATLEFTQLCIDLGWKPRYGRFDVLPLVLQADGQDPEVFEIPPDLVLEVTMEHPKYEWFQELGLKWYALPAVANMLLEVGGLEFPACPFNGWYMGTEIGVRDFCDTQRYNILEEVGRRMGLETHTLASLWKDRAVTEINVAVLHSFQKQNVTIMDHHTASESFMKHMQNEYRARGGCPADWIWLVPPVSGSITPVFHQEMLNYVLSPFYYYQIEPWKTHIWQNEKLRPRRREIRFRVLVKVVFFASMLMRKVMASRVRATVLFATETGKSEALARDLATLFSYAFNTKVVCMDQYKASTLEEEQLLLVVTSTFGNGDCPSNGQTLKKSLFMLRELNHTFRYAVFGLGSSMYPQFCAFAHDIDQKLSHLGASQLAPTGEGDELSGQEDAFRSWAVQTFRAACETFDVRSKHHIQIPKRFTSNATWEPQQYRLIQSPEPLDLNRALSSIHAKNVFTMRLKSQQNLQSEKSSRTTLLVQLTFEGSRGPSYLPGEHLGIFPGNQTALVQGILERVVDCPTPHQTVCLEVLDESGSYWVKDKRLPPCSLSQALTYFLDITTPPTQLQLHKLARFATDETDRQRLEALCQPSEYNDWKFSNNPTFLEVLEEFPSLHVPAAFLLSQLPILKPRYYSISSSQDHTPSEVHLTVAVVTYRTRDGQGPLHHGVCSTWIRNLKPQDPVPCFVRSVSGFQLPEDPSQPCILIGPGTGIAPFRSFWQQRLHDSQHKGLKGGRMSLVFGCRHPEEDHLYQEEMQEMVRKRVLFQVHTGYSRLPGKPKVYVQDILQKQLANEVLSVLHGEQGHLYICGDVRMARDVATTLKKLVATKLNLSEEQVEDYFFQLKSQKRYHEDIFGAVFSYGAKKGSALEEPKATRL
Nature of the experiment: Inhibitory activity against inducible nitric oxide synthase (iNOS) at 100 uM. Further details: scale not given: the % may be the effect or the level left. Summed up:
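Single-point screen against murine macrophage iNOS: enzyme residual activity measured at 100 μM inhibitor. NO formation monitored by hemoglobin capture assay with a UV/vis spectrophotometer.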

The target in experiment [4] is T2, Nitric oxide synthase 1. Nature of the experiment: Inhibitory activity against neuronal nitric oxide synthase (nNOS).

“And” between values parts separate entries of the source, which are not always exact repeats. Identical values can stand only once. A value given as a limit tells only on which side of the number the result lay.

`N=C(NCCC[C@H](NC(=O)[C@H]1CC(N)CN1)C(N)=O)N[N+](=O)[O-]` (single isomer, unassigned; cis): the values for the half-inhibitory concentration (IC50) in experiment [1] and in experiment [2] were > 100 µM and < 100 µM, respectively.

For `[N-]=[N+]=N[C@H]1CNC(C(=O)N[C@H](CCCNC(=N)N[N+](=O)[O-])C(N)=O)C1` (single isomer, unassigned), the concentration for half-maximal inhibition (IC50) in experiment [1] is > 100 µM; in experiment [2], < 100 µM. As for `[N-]=[N+]=NC1CN[C@@H](C(=O)N[C@H](CCCNC(=N)N[N+](=O)[O-])C(N)=O)C1` (single isomer, unassigned; cis), the IC50 in experiment [1] is > 100 µM. As for `[N-]=[N+]=N[C@H]1CN[C@@H](C(=O)C[C@@H](CCC/N=C(\N)N[N+](=O)[O-])C(N)=O)C1`, the IC50 in experiment [1] was > 100 µM. For `[N-]=[N+]=N[C@@H]1CNC(C(=O)N[C@@H](CCC/N=C(\N)N[N+](=O)[O-])C(N)=O)C1` (single isomer, unassigned), the IC50 in experiment [1] was > 100 µM.

As for `NC(=O)[C@@H]1C[C@@H](NC(=O)[C@H](N)CCC/N=C(\N)N[N+](=O)[O-])CN1`, in experiment [3], the Activity amounted to 97%.

As for `NC(=O)[C@@H]1C[C@H](N)CN1C(=O)[C@H](N)CCC/N=C(\N)N[N+](=O)[O-]`, in experiment [1], the concentration for half-maximal inhibition (IC50) was > 100 µM. On the same count and under the same terms, next, `[N-]=[N+]=N[C@@H]1CNC(C(=O)N[C@H](CCCNC(=N)N[N+](=O)[O-])C(N)=O)C1` (single isomer, unassigned): > 100 µM; `N=C(NCCC[C@@H](N)C(=O)N1CC(N)C[C@@H]1C(N)=O)N[N+](=O)[O-]` (single isomer, unassigned; trans): > 100 µM.

As for `N=C(NCCC[C@H](NC(=O)[C@H]1CC(N)CN1)C(N)=O)N[N+](=O)[O-]` (single isomer, unassigned; trans), the IC50 is > 100 µM in experiment [1] and < 100 µM in experiment [2]. `NC(=O)[C@H]1CC(N)CN1C(=O)[C@@H](N)CCC/N=C(\N)N[N+](=O)[O-]` (single isomer, unassigned; trans): in experiment [1], the IC50 is > 100 µM. Still for that read-out and setting: next, `NC(=O)[C@@H]1C[C@H](N)CN1C(=O)[C@@H](N)CCC/N=C(\N)N[N+](=O)[O-]`: > 100 µM.

As for `N=C(NCCC[C@H](N)C(=O)N1CC(N)C[C@@H]1C(N)=O)N[N+](=O)[O-]` (single isomer, unassigned; cis), in experiment [1], the IC50 is > 100 µM. Still for that read-out and setting: for `N=C(NCCC[C@@H](N)C(=O)N1CC(NC(=O)C(F)(F)F)C[C@@H]1C(N)=O)N[N+](=O)[O-]` (single isomer, unassigned; cis) the value was > 100 µM; for `NC(=O)[C@@H]1C[C@H](NC(=O)C(F)(F)F)CN1C(=O)[C@@H](N)CCC/N=C(\N)N[N+](=O)[O-]`, > 100 µM. Regarding `N=C(NCCC[C@H](N)C(=O)N[C@H]1CNC(C(N)=O)C1)N[N+](=O)[O-]` (single isomer, unassigned), in experiment [3], the Activity came to 94%. Take `[N-]=[N+]=N[C@@H]1CN[C@@H](C(=O)C[C@@H](CCC/N=C(\N)N[N+](=O)[O-])C(N)=O)C1`: the half-maximal inhibitory concentration (IC50) is > 100 µM in experiment [1] and < 100 µM in experiment [2]. As for `CC(=N)Nc1cccc(CN)c1`, the IC50 in experiment [1] was 0.48 µM and 1.1 µM; in experiment [4] it was 0.011 µM. Consider `N=C(NCCC[C@H](N)C(=O)N1CC(NC(=O)C(F)(F)F)C[C@@H]1C(N)=O)N[N+](=O)[O-]` (single isomer, unassigned; trans), for which the half-inhibitory concentration (IC50) in experiment [1] is > 100 µM. Turning to `N=C(NCCC[C@@H](N)C(=O)NC1CNC(C(N)=O)C1)N[N+](=O)[O-]` (single isomer, unassigned), in experiment [3], the Activity amounted to 96%. As to `N=C(NCCC[C@H](NC(=O)C1C[C@H](N)CN1)C(N)=O)N[N+](=O)[O-]` (single isomer, unassigned), in experiment [1], the IC50 is > 100 µM.

Regarding `N=C(NCCC[C@H](N)C(=O)N1CC(NC(=O)C(F)(F)F)C[C@@H]1C(N)=O)N[N+](=O)[O-]` (single isomer, unassigned; cis), the 50% inhibitory concentration (IC50) in experiment [1] is > 100 µM. Still for that read-out and setting: next, `N=C(NCCC[C@@H](NC(=O)C1C[C@H](N)CN1)C(N)=O)N[N+](=O)[O-]` (single isomer, unassigned): > 100 µM.

For the compound `NC(=O)[C@@H]1C[C@@H](NC(=O)C(F)(F)F)CN1C(=O)[C@@H](N)CCC/N=C(\N)N[N+](=O)[O-]`, the half-inhibitory concentration (IC50) in experiment [1] is > 100 µM; in experiment [4] it was ~100 µM. On to `[N-]=[N+]=N[C@H]1CNC(C(=O)N[C@@H](CCC/N=C(\N)N[N+](=O)[O-])C(N)=O)C1` (single isomer, unassigned), for which the IC50 in experiment [1] was > 100 µM; in experiment [2], < 100 µM. With `NC(=O)[C@@H]1C[C@H](NC(=O)[C@@H](N)CCC/N=C(\N)N[N+](=O)[O-])CN1`, the Activity in experiment [3] is 95%. On to `N=C(NCCC[C@H](NC(=O)C1C[C@@H](N)CN1)C(N)=O)N[N+](=O)[O-]` (single isomer, unassigned), for which the half-maximal inhibitory concentration (IC50) in experiment [1] is > 100 µM. With `N=C(NCCC[C@@H](N)C(=O)N[C@H]1CNC(C(N)=O)C1)N[N+](=O)[O-]` (single isomer, unassigned), the Activity in experiment [3] was determined as 97%. `N=C(NCCC[C@@H](NC(=O)[C@H]1CC(N)CN1)C(N)=O)N[N+](=O)[O-]` (single isomer, unassigned; cis): the figures for the IC50 in experiment [1] and in experiment [2] were > 100 µM and < 100 µM, respectively. In the case of `NC(=O)[C@@H]1C[C@H](NC(=O)[C@H](N)CCC/N=C(\N)N[N+](=O)[O-])CN1`, the Activity in experiment [3] is 96%. `NC(=O)[C@@H]1C[C@@H](NC(=O)C(F)(F)F)CN1C(=O)[C@H](N)CCC/N=C(\N)N[N+](=O)[O-]`: in experiment [1], the IC50 was > 100 µM.

Consider `NC(=O)[C@H]1CC(NC(=O)C(F)(F)F)CN1C(=O)[C@H](N)CCC/N=C(/N)N[N+](=O)[O-]` (single isomer, unassigned; trans), for which the half-maximal inhibitory concentration (IC50) in experiment [1] is > 100 µM.

Turning to `NC(=O)C1CC(N)CN1C(=O)C(N)CCC/N=C(\N)N[N+](=O)[O-]` (configuration not stated), in experiment [1], the IC50 is > 100 µM.

On to `N=C(NCCC[C@@H](NC(=O)[C@H]1CC(N)CN1)C(N)=O)N[N+](=O)[O-]` (single isomer, unassigned; trans), for which the IC50 was > 100 µM in experiment [1] and < 100 µM in experiment [2]. On to `NC(=O)[C@@H]1C[C@H](NC(=O)C(F)(F)F)CN1C(=O)[C@H](N)CCC/N=C(\N)N[N+](=O)[O-]`, for which the concentration for half-maximal inhibition (IC50) in experiment [1] is > 100 µM.

On to `N=C(NCCC[C@@H](NC(=O)C1C[C@@H](N)CN1)C(N)=O)N[N+](=O)[O-]` (single isomer, unassigned), for which the IC50 in experiment [1] was > 100 µM. For `NC(=O)[C@@H]1C[C@@H](N)CN1C(=O)[C@H](N)CCC/N=C(\N)N[N+](=O)[O-]`, the IC50 in experiment [1] was > 100 µM. Consider `[N-]=[N+]=NC1CN[C@@H](C(=O)N[C@H](CCCNC(=N)N[N+](=O)[O-])C(N)=O)C1` (single isomer, unassigned; trans), for which, in experiment [1], the IC50 is > 100 µM.

As a reminder, the IC50 is the concentration needed to halve the response being measured.

Values taken from ChEMBL document CHEMBL1137082, “Potent and selective conformationally restricted neuronal nitric oxide synthase inhibitors” (J Med Chem, 2004).
